Test [1] is described as follows: Cytotoxicity against c-Met-dependent human U87MG cells assessed as growth inhibition after 72 hrs by MTT assay. The class given is functional, cell-based, U-87MG ATCC. The conditions noted are these: U-87 MG. The method in brief:
(§1)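 Cells grown in MEM with 10% FBS. About 4×10³ cells/well were seeded and incubated 24 h at 37 °C, 5% CO₂, then exposed to compound for 72 h. MTT was added (terminal 5 µg/mL) for 4 h at 37 °C, and formazan was dissolved in DMSO. IC50 is the mean of three determinations.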

The nature of test [2]: Cytotoxicity against c-Met-independent human H460 cells assessed as growth inhibition after 72 hrs by MTT assay. The following applies: NCI-H460, 72 h. In general terms: Tetrazolium dyes change colour on reduction, which living cells bring about.
In another test the test system is A549. Briefly: Cytotoxicity against c-Met-dependent human A549 cells assessed as growth inhibition after 72 hrs by MTT assay. The following applies: A549, 72 h.
Another test relates to MKN-45. Briefly: Cytotoxicity against c-Met-dependent human MKN45 cells assessed as growth inhibition after 72 hrs by MTT assay. The following applies: MKN-45, 72 h.
A further test concerns SMMC-7721. Briefly: Cytotoxicity against c-Met-dependent human SMMC7721 cells assessed as growth inhibition after 72 hrs by MTT assay. The following applies: SMMC-7721, 72 h. The class given is functional, cell-based. In a few lines: as §1
In a further test the test system is HT-29. Briefly: Cytotoxicity against c-Met-dependent human HT-29 cells assessed as growth inhibition after 72 hrs by MTT assay. The conditions noted are these: HT-29, 72 h.
Test [3] addresses Vascular endothelial growth factor receptor 2 (Homo sapiens, UniProt P35968). Briefly: Inhibition of VEGFR-2 (unknown origin).
Test [4] addresses T1, Hepatocyte growth factor receptor (Homo sapiens, UniProt P08581). Briefly: Inhibition of c-Met (unknown origin). In a few lines: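 HTRF kinase assay on plates precoated with 20 µg/mL poly(Glu,Tyr) 4:1. ATP (10 mM solution) in 50 mM HEPES pH 7.0 buffer with DTT, MgCl₂, MnCl₂ and 0.1% NaN₃. Compound in 1% DMSO; reaction started with purified kinase and run 30 min at 25 °C. Inhibition relative to enzyme and no-enzyme controls; IC50 from the inhibition curves.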

Test [5] deals with T1, Hepatocyte growth factor receptor. Briefly: Inhibition of wild type GST-tagged c-Met kinase domain (1058 to 1365) (unknown origin) expressed in Sf9 cells by HTRF assay.

Each structure is given as a SMILES string.

What is called IC50 is the concentration needed to halve the response being measured.

As for `COc1cc2c(Oc3ccc(NC(=O)c4nn(-c5cccc(F)c5)c5ccccc5c4=O)cc3F)ccnc2cc1OCCCN1CCCCC1`, the IC50 in test [1] is 2460 nM; in test [2] it was 910 nM; with A549, 110 nM; in the test on MKN-45, 140 nM; in the test on SMMC-7721, 2020 nM; in the test with HT-29, 1880 nM.
In the case of `COc1cc2c(Oc3ccc(NC(=O)c4nn(-c5ccc(Br)cc5)c5ccccc5c4=O)cc3F)ccnc2cc1OCCCN1CCCCC1`, the IC50 in test [1] is 1600 nM; in test [2], 400 nM; in the test on A549 it was 530 nM; in the test with MKN-45, 450 nM; with SMMC-7721, 840 nM; in the test on HT-29 it was 1140 nM.
Regarding `COc1cc2c(Oc3ccc(NC(=O)c4nn(-c5ccccc5C(F)(F)F)c5ccccc5c4=O)cc3F)ccnc2cc1OCCCN1CCOCC1`, the half-inhibitory concentration (IC50) was 1480 nM in [1]; 80 nM in [2]; 60 nM in the test on A549; 20 nM in the test with MKN-45; 840 nM with SMMC-7721; 510 nM in the test on HT-29.
Take `COc1cc2c(Oc3ccc(NC(=O)c4nn(-c5cccc(C(F)(F)F)c5)c5ccccc5c4=O)cc3F)ccnc2cc1OCCCN1CCCCC1`: the IC50 in [1] amounted to 1620 nM; in [2], 1030 nM; in the test on A549, 310 nM; with MKN-45, 270 nM; with SMMC-7721, 330 nM; in the test on HT-29, 560 nM.
Take `COc1cc2c(Oc3ccc(NC(=O)c4nn(-c5ccc(F)cc5)c5ccccc5c4=O)cc3F)ccnc2cc1OCCCN1CCC(C)CC1`: the IC50 in test [1] amounted to 1120 nM; in test [2], 890 nM; with A549, 150 nM; in the test with MKN-45, 170 nM; in the test with SMMC-7721, 930 nM; in the test on HT-29, 460 nM.
On to `COc1cc2c(Oc3ccc(NC(=O)c4nn(-c5ccc(F)c(F)c5)c5ccccc5c4=O)cc3F)ccnc2cc1OCCCN1CCCC1`, for which the half-inhibitory concentration (IC50) in test [1] came to 1060 nM; in test [2], 640 nM; in the test on A549 it was 260 nM; in the test with MKN-45, 350 nM; with SMMC-7721 it was 590 nM; with HT-29, 1120 nM.
`COc1cc2c(Oc3ccc(NC(=O)N4CCN(c5ccccc5)C4=O)cc3F)ccnc2cc1OCCCN1CCOCC1` had an IC50 in test [3] of 30 nM.
With `COc1cc2c(Oc3ccc(NC(=O)c4nn(-c5c(Cl)cccc5Cl)c5ccccc5c4=O)cc3F)ccnc2cc1OCCCN1CCCC1`, the IC50 is 1250 nM in [1]; 370 nM in [2]; 350 nM with A549; 350 nM with MKN-45; 840 nM in the test on SMMC-7721; 1050 nM in the test on HT-29.
For `COc1cc2c(Oc3ccc(NC(=O)c4nn(-c5ccc(Cl)c(C(F)(F)F)c5)c5ccccc5c4=O)cc3F)ccnc2cc1OCCCN1CCC(C)CC1`, the half-inhibitory concentration (IC50) in test [1] amounted to 540 nM; in test [2], 110 nM; with A549, 240 nM; with MKN-45, 140 nM; in the test on SMMC-7721, 370 nM; in the test with HT-29, 490 nM.
On to `COc1cc2c(Oc3ccc(NC(=O)c4nn(-c5cccc(C(F)(F)F)c5)c5ccccc5c4=O)cc3F)ccnc2cc1OCCCN1CCCC1`, for which the IC50 was determined as 850 nM in test [1]; 1040 nM in test [2]; 300 nM in the test with A549; 190 nM with MKN-45; 630 nM in the test on SMMC-7721; 780 nM in the test with HT-29.
Consider `COc1cc2c(Oc3ccc(NC(=O)c4nn(-c5ccccc5Cl)c5ccccc5c4=O)cc3F)ccnc2cc1OCCCN1CCCCC1`, for which the IC50 was 490 nM in test [1]; 73 nM in [2]; 43 nM in the test on A549; 50 nM with MKN-45; 420 nM with SMMC-7721; 260 nM in the test on HT-29.
For the compound `COc1cc2c(Oc3ccc(NC(=O)c4nn(-c5ccc(Cl)cc5)c5ccccc5c4=O)cc3F)ccnc2cc1OCCCN1CCCCC1`, the IC50 was found to be 1620 nM in test [1]; 640 nM in [2]; 200 nM in the test on A549; 230 nM in the test on MKN-45; 330 nM in the test with SMMC-7721; 2120 nM in the test with HT-29.
The compound `COc1cc2c(Oc3ccc(-c4cnc(Nc5ccccc5)n(C)c4=O)cc3F)ccnc2cc1OCCCN1CCOCC1` displayed an IC50 in test [4] of 4.9 nM.
`COc1cc2c(Oc3ccc(-c4cnc(Cc5ccccc5)n(C)c4=O)cc3F)ccnc2cc1OCCCN1CCOCC1` showed an IC50 in test [5] of 8.9 nM.
In the case of `COc1cc2c(Oc3ccc(NC(=O)c4nn(-c5ccccc5C(F)(F)F)c5ccccc5c4=O)cc3F)ccnc2cc1OCCCN1CCCCC1`, the IC50 came to 1160 nM in test [1]; 81 nM in test [2]; 55 nM with A549; 27 nM in the test on MKN-45; 1350 nM in the test on SMMC-7721; 560 nM in the test on HT-29.
Consider `COc1cc2c(Oc3ccc(NC(=O)c4nn(-c5ccccc5Cl)c5ccccc5c4=O)cc3F)ccnc2cc1OCCCN1CCOCC1`, for which the concentration for half-maximal inhibition (IC50) in [1] came out at 1690 nM; in test [2] it was 10 nM; with A549, 30 nM; with MKN-45, 10 nM; in the test on SMMC-7721 it was 920 nM; with HT-29 it was 240 nM.
On to `COc1cc2c(Oc3ccc(NC(=O)c4nn(-c5ccccc5)c5ccccc5c4=O)cc3F)ccnc2cc1OCCCN1CCOCC1`, for which the 50% inhibitory concentration (IC50) in test [1] stood at 1460 nM; in [2], 690 nM; in the test with A549, 570 nM; with MKN-45, 960 nM; in the test with SMMC-7721 it was 1130 nM; in the test with HT-29, 1170 nM.
As to `COc1cc2c(Oc3ccc(NC(=O)c4nn(-c5ccccc5F)c5ccccc5c4=O)cc3F)ccnc2cc1OCCCN1CCC(C)CC1`, the IC50 turned out to be 1210 nM in test [1]; 290 nM in test [2]; 330 nM in the test on A549; 580 nM with MKN-45; 950 nM with SMMC-7721; 780 nM with HT-29.
As to `COc1cc2c(Oc3ccc(NC(=O)c4nn(-c5cccc(C(F)(F)F)c5)c5ccccc5c4=O)cc3F)ccnc2cc1OCCCN1CCC(C)CC1`, the IC50 in test [1] came out at 730 nM; in [2] it was 550 nM; in the test on A549 it was 210 nM; in the test on MKN-45, 160 nM; in the test on HT-29 it was 1020 nM.
Take `COc1cc2c(Oc3ccc(NC(=O)c4nn(-c5c(Cl)cccc5Cl)c5ccccc5c4=O)cc3F)ccnc2cc1OCCCN1CCC(C)CC1`: the IC50 in test [1] stood at 1040 nM; in [2], 650 nM; with A549, 400 nM; in the test with MKN-45 it was 360 nM; in the test with SMMC-7721, 820 nM; with HT-29, 920 nM.
As to `COc1cc2c(Oc3ccc(NC(=O)c4nn(-c5cc(C(F)(F)F)ccc5Cl)c5ccccc5c4=O)cc3F)ccnc2cc1OCCCN1CCCC1`, the IC50 in [1] amounted to 1420 nM; in test [2], 610 nM; in the test on A549, 200 nM; with MKN-45, 170 nM; in the test with HT-29 it was 1120 nM.

The record behind these values is ChEMBL document CHEMBL2385045, “Discovery of novel 4-(2-fluorophenoxy)quinoline derivatives bearing 4-oxo-1,4-dihydrocinnoline-3-carboxamide moiety as c-Met kinase inhibitors” (Bioorg Med Chem, 2013).
